Hits are enriched below; roughly 3.1% of the tested compounds scored in any of these assays.
Beta apoptosis: beta cell apoptosis inhibition; INS-1E cytokine-induced death, ATP luminescence, 48 h; percent of positive-control rescue, neutral wells zero; protection from apoptosis, % (test concentration not listed); actives 0.8% (n = 300,000); AID 435005;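 active = Every replicate reaches about 75%, or at least half do and their mean reaches it too, limit read from the data; inconclusive = At least half of replicates reach the limit but their mean does not; inactive = Under half of replicates reach the limit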;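 note: 0% = cytokine-treated negative control wells and 100% = positive control rescue; higher means more ATP so stronger rescue from cytokine killing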
A1 inh: inhibitors of the anti-apoptotic protein A1, read as caspase activation. actives 0.066% (n = 330,000). caspase activation, % (no concentration beside the values). MEF A1-2A-BIM cells, Caspase-Glo 3/7 luminescence, 3 h; percent of clofoctol response, vehicle zero. AID 2462;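 active = over half of replicate activation scores above 10%, or exactly half above 10 with the replicate mean above 10; inconclusive = replicate mean below 10 yet half the replicates above 10; inactive = over half of replicates below 10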
CSC inhib: cancer stem cell inhibition; cancer stem cell-like cells viability, luminescence; inhibition, % at 7.5 µM; actives 1.1% (n = 300,000); AID 2717; in the data active = inhibition above about 75%; inconclusive = no clear call, values can overlap the other calls; tested in HMLE shEcad cells
TAG inh: inhibitors of triacylglycerol accumulation. H9c2 cells, Nile Red lipid (TAG) fluorescence; cells loaded with 200 µM oleic acid. inhibition, % at 12.5 µM. actives 0.66% (n = 230,000);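 active = pattern-corrected inhibition of lipid staining of at least 50% with the nuclear-stain viability signal not falling by more than 50%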;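 note: 0% = DMSO wells and 100% = triacsin C control wells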
T cruzi inh: blocks replication of Trypanosoma cruzi | actives 1.4% (n = 300,000) | T. cruzi beta-gal in NIH3T3, luminescence, 90 h | inhibition, % (test concentration not listed);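 active = mean inhibition across valid replicates above about 55%, limit read from the data; inconclusive = mean below that limit but half or more replicates reach it; inactive = mean below it, under half of replicates reach it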;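 note: signal also drops with host cell toxicity which is not excluded here; 0% = plate median of DMSO wells and 100% = zero luminescence signal; higher percent means less beta-gal luminescence so fewer parasites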
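Material: NIH/3T3 host cells with β-galactosidase reporter T. cruzi; Input: 5,000 host fibroblasts per well; Medium: DMEM, 2% fetal bovine serum; Compound: 50 nL DMSO compound solution per well; Schedule: 3 h host attachment, then at least 90 h co-culture; Detection: luminescent β-galactosidase signal after 60 min lysis.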
Calb FLC: C. albicans growth modulation with fluconazole | C. albicans CaCi-2 (fluconazole-resistant clinical isolate) + fluconazole, Alamar Blue growth, 48 h | growth inhibition, % (test concentration not listed) | actives 0.57% (n = 300,000);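 active = growth inhibition above about 58% in most replicates, limit read from the data, passing the limit was not always enough; inconclusive = exactly half the replicates above a set limit; inactive = most replicates below a set limit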;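 note: all wells also contain fluconazole at 8 µg/ml as a sub-toxic cotreatment; 0% = median of DMSO wells and 100% = median of geldanamycin control wells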
The depositor's hits bear a star; ? = inconclusive; . = no result shown.

SMILES	Beta apoptosis	A1 inh	CSC inhib	TAG inh	T cruzi inh	Calb FLC
CN1/C(=C\C(=O)CN2C(=O)NC3(CCCCCC3)C2=O)C(C)(C)c2ccccc21	112.7*	2.7	-10.3	-19.8	37.9	3.0
Cn1c(=O)[nH]c(=O)c2c1nc(Br)n2CCCSc1nc2ccccc2o1	1.8	-0.6	.	.	62.8*	13.9
CCOC(=O)N1CCN(C(=O)/C=C/c2ccc(OC)cc2)CC1	-6.1	0.5	-5.4	5.0	-0.6	13.6
COc1ccc(N2CCN(C(CNS(=O)(=O)c3cc(F)ccc3F)c3cccnc3)CC2)cc1 (stereo unspecified)	2.2	1.6	12.5	11.7	69.6*	3.0
Cc1ccc(CCNC(=O)c2cc(-c3ccncc3)nc3ccccc23)cc1	1.5	-0.1	.	-4.7	30.2	23.7
CCOc1cccc2cc(C(=O)NCc3ccc(Cl)cc3)c(=N)oc12	-5.2	0.3	2.7	5.7	-4.1	-2.9
COc1ccc(/C=C/c2cc(-c3ccc(C)cc3)o[n+]2C)cc1	115.6*	0.0	92.0*	.	59.0*	89.7*
CCCCn1c2ccc(F)cc2c2nnc(SCCN3CCCCC3)nc21	.	.	.	.	58.8*	10.4
CN1C(=O)Cc2cc(S(=O)(=O)Nc3ccc(Cl)cc3)ccc21	2.8	0.4	-11.4	.	7.8	-6.5
COCCN(C(=O)CSc1nnc(-c2ccc(C)cc2)n1N)c1c(N)n(Cc2ccccc2)c(=O)[nH]c1=O	2.5	0.2	9.4	.	-14.2	9.9
Cc1cc2nnc(SCC(=O)NC3CCCCC3)n2c(N)n1	-0.9	0.0	-1.5	.	23.8	-2.9
CN1CCN(C2Cc3cc(Cl)ccc3Sc3cc(F)ccc32)CC1 (stereo unspecified)	.	1.2	100.9*	13.7	45.7	36.3
CC(C)c1ccc(COc2ccc(C(=O)N3CCOCC3)cc2)cc1	75.8*	1.1	7.3	.	26.7	4.7
Cc1nc(SCc2nc3ccc(C(F)(F)F)cc3[nH]2)c2oc3ccccc3c2n1	16.4	0.2	103.6*	14.7	.	.
O=C(O)c1cc(N=Cc2c(O)c3ccccc3oc2=O)ccc1O	-17.6	-12.9	5.1	.	-1.6	18.7
CCc1ccc(NC(=O)c2nc(S(=O)(=O)Cc3ccccc3)ncc2Cl)cc1	71.8	11.0*	104.6*	.	-17.4	9.9
Cc1cc(N/N=C/c2ccccc2O)nc(-c2ccccc2O)n1	69.3	-0.7	54.3	.	34.7	3.6
CCCN(CCC)CCNC(=O)c1cc2c(-c3ccc(Cl)cc3)nn(C)c2s1	52.9	0.5	102.4*	.	53.0	-3.1
CCn1c(N2CCN(S(=O)(=O)c3ccc(Cl)cc3)CC2)nc2ccccc21	14.7	0.6	5.8	-8.1	87.5*	-0.2
N#Cc1ccc(CN2CCN(C(=O)CNC(=O)Cc3ccccc3)CC2)cc1	.	.	.	4.2	.	.
O=C(N/N=C/c1c(F)cccc1Cl)C(=O)N1CCCCCC1	-1.7	0.5	-5.6	-6.0	-6.0	-10.2
CCn1c(N2CCN(S(=O)(=O)c3ccc(F)cc3)CC2)nc2ccccc21	17.2	-0.8	79.7*	-7.4	31.8	1.0
CC1CCCN(C(=O)Cc2cccc3ccccc23)C1 (stereo unspecified)	-9.7	1.0	5.4	-2.8	2.8	-6.8
Nc1nc(CCl)nc(Nc2cccc3ccccc23)n1	-6.1	2.3	3.4	81.0*	69.7*	5.0
CCCOc1ccc(-c2nc(N3CCN(C)CC3)c3ccccc3n2)cc1	7.5	-0.4	19.0	.	48.3	-24.1
SMILES	Beta apoptosis	A1 inh	CSC inhib	TAG inh	T cruzi inh	Calb FLC
CC1CCN(S(=O)(=O)c2ccc(NC(=O)c3ccncc3)cc2)CC1	12.9	-1.0	-1.2	0.2	4.1	-0.6
Cc1ccc(NC(=O)COc2ccc(N(C)S(=O)(=O)c3ccc(F)cc3)cc2)cc1	-5.3	-0.9	10.8	-7.2	.	.
COc1ccc(CC(=O)NCC2CCCN(Cc3ccc(F)c(OC)c3)C2)cc1 (stereo unspecified)	.	0.0	-8.2	8.9	41.9	0.3
COc1ccc2nc(-c3ccccn3)[nH]c2c1	8.3	-9.6	12.4	69.9*	-6.4	0.8
CC(=O)Nc1ccc(-c2ccnc3c2CC(C(=O)Nc2cccc(C(F)(F)F)c2)O3)cc1 (stereo unspecified)	.	.	.	8.2	.	.
CCCCCN(C(=O)CCC(=O)OCC(=O)N1C(C)CCCC1C)c1c(N)n(CCCC)c(=O)[nH]c1=O (stereo unspecified)	-9.8	0.6	-6.3	-0.9	-7.3	-3.4
Cc1cc(N/N=C/c2ccc(O)cc2O)nc(-c2ccccc2O)n1	75.9*	-1.2	99.1*	.	60.4*	2.6
C1CCC(C(CC2CCCCN2)C2CCCCC2)CC1 (stereo unspecified)	90.4*	1.3	99.4*	130.0	56.4*	.
O=S(=O)(NCC(c1cccnc1)N1CCN(c2ccc(F)cc2)CC1)c1cc(F)ccc1F (stereo unspecified)	-3.7	0.4	23.4	.	58.0*	-10.3
Cc1ccc(S(=O)(=O)N(CCC(=O)NCC(c2ccccc2)N(C)C)c2ccccc2)cc1 (stereo unspecified)	.	.	.	-1.7	.	.
CCn1cc(C(=O)NCc2ccco2)c(=O)c2cc(S(=O)(=O)N3CCC(C)CC3)ccc21	6.2	-0.2	5.4	.	-28.9	8.4
O=C(c1ccoc1)N1CCC2(CC1)Oc1ccc(F)cc1C(=O)C21CC(c2cccnc2)=NO1 (stereo unspecified)	-2.9	-0.6	8.3	9.3	2.7	51.0
CN(Cc1ccccc1)C(=O)c1cccc(NC(=O)Cc2ccc(NC(=O)C3CCN(C(=O)C4CCCCC4)CC3)cc2)c1	.	.	.	-7.4	.	.
CCCCCCCNC(=O)c1cc(-c2ccncc2)nc2ccccc12	3.3	0.3	9.7	.	57.4*	5.6
COc1ccc(NC(=O)CC2CC3CCC2C3)cc1S(=O)(=O)N1CCOCC1 (stereo unspecified)	1.5	3.0	.	-6.9	.	.
CCOC(=O)c1ccc(-c2c(-c3ccccc3OC)sc3cc4c(cc23)OCO4)cc1F	1.5	-0.3	18.9	.	.	.
CCOc1ccc(-n2c(SCC(=O)Nc3ccc(Br)cc3)nc3n[nH]c(C)c3c2=N)cc1	17.4	8.4*	.	10.6	27.0	-4.8
CCOc1ccc(CN2CCN(Cc3cnc(-c4ccccc4)s3)CC2CCO)cc1 (stereo unspecified)	0.5	1.1	14.6	.	56.1*	17.2
CSCC[C@H](N)C(=O)N1CCC(C(=O)N[C@H](C)C(=O)Nc2ccc(C(C)C)cc2)CC1	-5.7	-0.1	-4.8	.	-11.5	-16.7
CCCCn1c2ccc(C)cc2c2nnc(SCCN3CCCCC3)nc21	21.6	-1.2	36.4	.	52.0	-1.4
O=C(NCCCN1CCOCC1)c1ccccc1N1C(=O)[C@@H]2Cc3c([nH]c4ccccc34)C(c3cccc(Cl)c3)N2C1=O (stereo partly specified)	.	0.2	-12.5	.	29.5	39.7
CC(=O)C1(C)C(=O)N(c2ccc(C)cc2)C(=O)N1c1ccc(C)cc1 (stereo unspecified)	.	.	.	12.2	.	.
Nc1ccc2nn(-c3cccc4ccccc34)nc2c1	74.6*	0.6	-8.0	2.5	5.6	1.9
CC(=O)N1CCc2cc(Br)cc(S(=O)(=O)N3CCC(C(=O)O)CC3)c21	2.9	-0.4	-3.0	.	-11.8	0.4
CCC(C)NS(=O)(=O)c1ccc(S(=O)(=O)N(CCc2ccc(OC)c(OC)c2)Cc2cccs2)cc1 (stereo unspecified)	51.9	-0.3	19.1	.	57.2*	9.8
CCN1CCN(c2ccc(S(=O)(=O)N3CCCCC3)cc2NC(=O)Cc2ccccc2F)CC1	2.7	-0.5	-13.2	-3.9	54.8*	-4.6

Source: PubChem BioAssay
